Source: PMC9118414 (ACS Omega, 2022)

Legend:
Assay in all cases: Acute cytotoxicity, sulforhodamine B
Format in all cases: cell-based
[1] = system: A549 nonsmall cell lung carcinoma; conditions: Homo sapiens, A549, 72 h, read-out: IC50 on cell viability, A549
[2] = system: PC3 prostate adenocarcinoma; conditions: Homo sapiens, 72 h, read-out: IC50 on cell viability, PC3
[3] = system: HL60 promyelocytic leukemia; conditions: Homo sapiens, HL-60, 72 h, read-out: IC50 on cell viability, HL60
[4] = system: HEK293 human embryonic kidney cells; conditions: HEK293, 72 h, read-out: IC50 on cell viability, HEK293
[5] = system: peripheral blood mononuclear cells (PBMC); conditions: Homo sapiens, 72 h, read-out: IC50 on cell viability, PBMC
How it was run: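 PBMC were collected from healthy volunteers and kept in RPMI 1640 with 10% FBS and antibiotics at 37 °C, 5% CO2. 1.0 × 10^5 cells were exposed to various test-compound concentrations for 72 h. Viability read by sulforhodamine B assay. IC50 derived by curve fitting; values are means of three independent experiments.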

COc1cccc2c1C(=O)c1c(O)c3c(c(O)c1C2=O)C[C@@](O)(C(=O)CO)C[C@@H]3O[C@H]1C[C@H](N)[C@H](O)[C@H](C)O1 [Doxorubicin]
IC50 [1]: 1800 ± 900 nM
IC50 [2]: 2700 ± 1300 nM
IC50 [3]: 70 ± 40 nM
IC50 [4]: 4800 ± 2000 nM
IC50 [5]: 5200 ± 1800 nM
